The values below come from article PMC11959959 (Acta Pharmaceutica Sinica. B, 2024).

One data set deals with B16F10 cells. Put plainly: Cell uptake assay in B16F10 cells. In kind it is cell-based, murine. The note with it: 750 kBq/mL, 5-80 min.
Data set [1] deals with B16F10 tumor-bearing mice. Put plainly: PET/CT imaging in B16F10 tumor-bearing mice. In kind it is in vivo. The note with it: 0.5 and 1 h p.i. The essentials: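 Mice bear s.c. B16F10 allografts (1×10^6 cells, left flank), imaged at tumor volume ≥100 mm³, usually day 10. They receive 200 μCi of tracer in 100 μL normal saline by tail vein. Dynamic micro-PET/CT runs for 1 h from injection, with three mice per tracer. The PEGylated tracer also gets static scans at 0.5, 1, 5, 10 and 24 h. Data are decay-corrected and given as %ID/g.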

Turning to “[^64Cu]QM-2303: 64Cu-labeled PEGibody from QM-2302 PEGylated with 4-arm PEG (KSSPHSRNSGSGSGSGSGRGDSPC; NOTA conjugated to the N-terminus; thiol group of the C-terminal cysteine linked to 4-arm PEG; labelled with ^64Cu in the cell assays)”, the “cell uptake / percentage of binding to integrin α5β1” value in the data set on B16F10 cells is “greater percentage of binding to integrin α5β1 than [^64Cu]QM-2301 and [^64Cu]QM-2302”. The “kidney accumulation” value in data set [1] was “comparable to that of [^64Cu]QM-2301”.
